# Experimental data from ChEMBL document CHEMBL1146962, “Design, synthesis, and biological evaluation of a scaffold for iGluR ligands based on the structure of (-)-dysiherbaine” (Bioorg Med Chem Lett, 2006).
# The source made the active and inactive calls. The rule behind the calls is not given here.
# Tests used:
# Assay type in all cases: functional
# [1] = molecular target: T1, Glutamate NMDA receptor (Rattus norvegicus) (UniProt P35439+Q00959+Q00960+Q00961+Q62645+Q8VHN2+Q9R1M7); assay: Agonist activity at rat NMDA receptor in presence of glycine assessed by generation of membrane current at 100 uM relative to control
# How it was run: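 Rat cortex mRNA-injected oocytes. The analog (100 μM) was applied in the presence of 100 μM glycine. The elicited current is expressed relative to a positive control of 100 μM NMDA plus 100 μM glycine.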
# [2] = molecular target: T2, Glutamate receptor ionotropic, kainate (Rattus norvegicus) (UniProt P22756+Q01812+P42260+P42264+Q63273); assay: Agonist activity at rat KA receptor assessed by generation of membrane current at 100 uM relative to control
# [3] = molecular target: T2, Glutamate receptor ionotropic, kainate (Rattus norvegicus); assay: Antagonist activity against rat KA receptor assessed by inhibition of kainate-induced membrane current at 100 uM; parameters: scale not given: the % may be the effect or the level left
# How it was run: (§1)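 Oocytes injected with native rat cerebral cortex mRNA were used. Membrane currents induced by 100 μM kainate were recorded with the test agent present (analogs at 100 μM; CNQX reference at 1 μM). Residual current is reported as a percentage of the kainate control. N = 2-7 oocyte preparations.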
# [4] = molecular target: T1, Glutamate NMDA receptor (Rattus norvegicus); assay: Antagonist activity against rat NMDA receptor assessed by inhibition of NMDA plus glycine-induced membrane current at 100 uM
# How it was run: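 In rat cortex mRNA-injected oocytes, analogs (100 μM) were tested against currents evoked by 100 μM NMDA plus 100 μM glycine.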
# [5] = molecular target: T2, Glutamate receptor ionotropic, kainate (Rattus norvegicus); assay: Antagonist activity against rat KA receptor assessed by inhibition of kainate-induced membrane current at 1 uM; parameters: scale not given: the % may be the effect or the level left; how it was run: as §1
# [6] = molecular target: T2, Glutamate receptor ionotropic, kainate (Rattus norvegicus); assay: Agonist activity at rat KA receptor assessed by generation of membrane current at 100 uM relative to control in presence of 10 uM cyclothiazide
# How it was run: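 Oocytes were injected with rat cerebral cortex mRNA. Each analog at 100 μM was co-applied with 10 μM cyclothiazide (AMPA receptor desensitization inhibitor). Membrane current is given as a percentage of the 100 μM kainate control current, with and without cyclothiazide. N = 2-7 oocyte preparations.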
SMILES,Activity [1],Activity [2],Activity [3] [%],Activity [4],Activity [5] [%],Activity [6] [%]
N[C@@H](C[C@]1(C(=O)O)Cc2ccccc2O1)C(=O)O,inactive,inactive,55,inactive,,
N#Cc1cc2c(cc1[N+](=O)[O-])=NC(=O)C(=O)N=2,,,,,38,
N[C@@H](C[C@@]1(C(=O)O)Cc2ccccc2O1)C(=O)O,,inactive,100,inactive,,
Cc1ccc2c(c1)C[C@](C[C@H](N)C(=O)O)(C(=O)O)O2,44%,inactive,72,inactive,,
Cc1cccc2c1O[C@@](C[C@H](N)C(=O)O)(C(=O)O)C2,inactive,6%,95,inactive,,13
